From ChEMBL document CHEMBL2062469, “1-(2-Mercaptobenzenesulfonyl)-3-hydroxyguanidines--novel potent antiproliferatives, synthesis and in vitro biological activity” (2012)

How the values were obtained:
Assay type in all cases: functional
SF-539 = assay: Cytostatic activity against human SF539 cells
Summary of the method: (§1)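 NCI-60 human tumor cell line screen run by the US National Cancer Institute under the NIH Developmental Therapeutics Program protocol. A single-dose prescreen at 10 µM came first. Selected compounds then went into the 5-dose assay. Cytostatic activity is reported as GI50 (µM).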

EKVX = assay: Cytostatic activity against human EKVX cells; summary of the method: as §1
PC-3 = assay: Cytostatic activity against human PC3 cells; summary of the method: as §1
HOP-92 = assay: Cytostatic activity against human HOP92 cells; summary of the method: as §1
NCI/ADR-RES = assay: Cytostatic activity against human NCI-ADR-RES cells; summary of the method: as §1
CCRF-CEM = assay: Cytostatic activity against human CCRF-CEM cells; summary of the method: as §1
NCI-H226 = assay: Cytostatic activity against human NCI-H226 cells; summary of the method: as §1
UO-31 = assay: Cytostatic activity against human UO31 cells
Summary of the method: (§2)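 Human tumour cell lines from the NCI-60 panel, tested at the US National Cancer Institute under the NIH Developmental Therapeutics Program protocol. A single-dose prescreen at 10 µM came first. Selected compounds then went to a 5-dose assay, which gave GI50 and TGI values in µM.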

K562 = assay: Cytostatic activity against human K562 cells; summary of the method: as §1
A498 = assay: Cytostatic activity against human A498 cells; summary of the method: as §1
SW-620 = assay: Cytostatic activity against human SW620 cells; summary of the method: as §2
U-251 = assay: Cytostatic activity against human U251 cells; summary of the method: as §2
OVCAR-3 = assay: Cytostatic activity against human OVCAR3 cells; summary of the method: as §1
COLO 205 = assay: Cytostatic activity against human COLO205 cells; summary of the method: as §1
OVCAR-8 = assay: Cytostatic activity against human OVCAR8 cells; summary of the method: as §1
SN12C = assay: Cytostatic activity against human SN12C cells; summary of the method: as §1
HCC 2998 = assay: Cytostatic activity against human HCC2998 cells; summary of the method: as §1
T47D = assay: Cytostatic activity against human T47D cells; summary of the method: as §2
HT-29 = assay: Cytostatic activity against human HT-29 cells; summary of the method: as §1
DU-145 = assay: Cytostatic activity against human DU145 cells; summary of the method: as §1
HCT-116 = assay: Cytostatic activity against human HCT116 cells; summary of the method: as §1
MDA-MB-435 = assay: Cytostatic activity against human MDA-MB-435 cells; summary of the method: as §1
SNB-19 = assay: Cytostatic activity against human SNB19 cells; summary of the method: as §1
TK-10 = assay: Cytostatic activity against human TK10 cells; summary of the method: as §2
UACC-257 = assay: Cytostatic activity against human UACC257 cells; summary of the method: as §2
NCI-H460 = assay: Cytostatic activity against human NCI-H460 cells; summary of the method: as §1
[1] = Cytostatic activity against human […] cells; summary of the method: as §1
NCI-H522 = assay: Cytostatic activity against human NCI-H522 cells; summary of the method: as §1
HCT-15 = assay: Cytostatic activity against human HCT15 cells; summary of the method: as §1
OVCAR-5 = assay: Cytostatic activity against human OVCAR5 cells; summary of the method: as §1
SNB-75 = assay: Cytostatic activity against human SNB75 cells; summary of the method: as §2
IGROV-1 = assay: Cytostatic activity against human IGROV1 cells; summary of the method: as §1
MDA-MB-231 = assay: Cytostatic activity against human MDA-MB-231/ATCC cells; summary of the method: as §1
OVCAR-4 = assay: Cytostatic activity against human OVCAR4 cells; summary of the method: as §1
M14 = assay: Cytostatic activity against human M14 cells; summary of the method: as §1
HL-60(TB) = assay: Cytostatic activity against human HL-60(TB) cells
Summary of the method: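 NCI-60 panel screen run per the NIH Developmental Therapeutics Program protocol. Agents first went through a one-dose test at 10 µM. Selected compounds were then run in a 5-dose assay, from which GI50 and TGI values were derived.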

SK-MEL-5 = assay: Cytostatic activity against human SK-MEL-5 cells; summary of the method: as §1
SR = assay: Cytostatic activity against human SR cells; summary of the method: as §2
A549 = assay: Cytostatic activity against human A549/ATCC cells; summary of the method: as §1
CAKI-1 = assay: Cytostatic activity against human Caki1 cells; summary of the method: as §1
MDA-MB-468 = assay: Cytostatic activity against human MDA-MB-468 cells; summary of the method: as §1
ACHN = assay: Cytostatic activity against human ACHN cells; summary of the method: as §1
KM12 = assay: Cytostatic activity against human KM12 cells; summary of the method: as §1
LOX IMVI = assay: Cytostatic activity against human LOXIMVI cells; summary of the method: as §1
Hs-578T = assay: Cytostatic activity against human Hs 578T cells; summary of the method: as §1
NCI-H23 = assay: Cytostatic activity against human NCI-H23 cells; summary of the method: as §1
SF-268 = assay: Cytostatic activity against human SF268 cells; summary of the method: as §1
MCF7 = assay: Cytostatic activity against human MCF7 cells; summary of the method: as §1
SK-MEL-2 = assay: Cytostatic activity against human SK-MEL-2 cells; summary of the method: as §1
HOP-62 = assay: Cytostatic activity against human HOP62 cells; summary of the method: as §1
UACC-62 = assay: Cytostatic activity against human UACC62 cells; summary of the method: as §2
SF-295 = assay: Cytostatic activity against human SF295 cells; summary of the method: as §1
NCI-H322M = assay: Cytostatic activity against human NCI-H322M cells; summary of the method: as §1
Malme-3M = assay: Cytostatic activity against human MALME-3M cells; summary of the method: as §1
SK-MEL-28 = assay: Cytostatic activity against human SK-MEL-28 cells; summary of the method: as §1
RXF 393 = assay: Cytostatic activity against human RXF393 cells; summary of the method: as §1
MOLT-4 = assay: Cytostatic activity against human MOLT4 cells; summary of the method: as §1

## N=C(NO)NS(=O)(=O)c1cc(-c2nnc(-c3ccc(Cl)cc3)s2)c(Cl)cc1SCc1ccccc1
SF-539
  GI50: 1.97 µM
  TGI: 3.9 µM
EKVX
  GI50: 1.99 µM
  TGI: 4.12 µM
PC-3
  GI50: 1.74 µM
  TGI: 3.27 µM
HOP-92
  GI50: 2.76 µM
  TGI: 7.42 µM
NCI/ADR-RES
  GI50: 7.39 µM
CCRF-CEM
  GI50: 0.84 µM
  TGI: 3.83 µM
NCI-H226
  GI50: 2.07 µM
  TGI: 4.05 µM
UO-31
  GI50: 1.99 µM
  TGI: 4.68 µM
K562
  GI50: 2.23 µM
  TGI: 6.31 µM
A498
  GI50: 1.75 µM
  TGI: 5.55 µM
SW-620
  GI50: 1.47 µM
  TGI: 3.07 µM
U-251
  GI50: 1.54 µM
  TGI: 3.09 µM
OVCAR-3
  GI50: 1.67 µM
  TGI: 3.12 µM
COLO 205
  GI50: 1.89 µM
  TGI: 3.74 µM
OVCAR-8
  GI50: 2.03 µM
  TGI: 4.3 µM
SN12C
  GI50: 1.67 µM
  TGI: 3.2 µM
HCC 2998
  GI50: 1.81 µM
  TGI: 3.42 µM
T47D
  GI50: 2.07 µM
  TGI: 4.81 µM
HT-29
  GI50: 1.67 µM
  TGI: 3.13 µM
DU-145
  GI50: 1.73 µM
  TGI: 3.1 µM
HCT-116
  GI50: 1.56 µM
  TGI: 3.11 µM
MDA-MB-435
  GI50: 2.11 µM
  TGI: 4.17 µM
SNB-19
  GI50: 1.74 µM
  TGI: 3.42 µM
TK-10
  GI50: 1.87 µM
  TGI: 3.43 µM
UACC-257
  GI50: 2.1 µM
  TGI: 4.05 µM
NCI-H460
  GI50: 1.73 µM
  TGI: 3.49 µM
[1]
  GI50: 1.74 µM
  TGI: 4.34 µM
NCI-H522
  GI50: 1.67 µM
  TGI: 3.41 µM
HCT-15
  GI50: 1.57 µM
  TGI: 3.17 µM
OVCAR-5
  GI50: 1.6 µM
  TGI: 3.02 µM
SNB-75
  GI50: 1.49 µM
  TGI: 3.18 µM
IGROV-1
  GI50: 2.57 µM
  TGI: 5.38 µM
MDA-MB-231
  GI50: 2.07 µM
  TGI: 4.79 µM
OVCAR-4
  GI50: 1.65 µM
  TGI: 4.01 µM
M14
  GI50: 1.68 µM
  TGI: 3.2 µM
HL-60(TB)
  GI50: 1.78 µM
  TGI: 4.53 µM
SK-MEL-5
  GI50: 1.58 µM
  TGI: 3.05 µM
SR
  GI50: 1.45 µM
  TGI: 4.2 µM
A549
  GI50: 2.25 µM
  TGI: 5.64 µM
CAKI-1
  GI50: 2.27 µM
  TGI: 4.67 µM
MDA-MB-468
  GI50: 1.52 µM
  TGI: 2.85 µM
ACHN
  GI50: 1.71 µM
  TGI: 3.15 µM
KM12
  GI50: 1.75 µM
  TGI: 3.33 µM
LOX IMVI
  GI50: 1.68 µM
  TGI: 3.47 µM
Hs-578T
  GI50: 2.51 µM
  TGI: 7.26 µM
NCI-H23
  GI50: 1.7 µM
  TGI: 3.73 µM
SF-268
  GI50: 1.9 µM
  TGI: 4.21 µM
MCF7
  GI50: 1.57 µM
  TGI: 3.03 µM
SK-MEL-2
  GI50: 1.75 µM
  TGI: 3.5 µM
HOP-62
  GI50: 2.05 µM
  TGI: 3.98 µM
UACC-62
  GI50: 2.02 µM
  TGI: 3.76 µM
SF-295
  GI50: 2.21 µM
  TGI: 4.65 µM
NCI-H322M
  GI50: 1.93 µM
  TGI: 3.99 µM
Malme-3M
  GI50: 1.96 µM
  TGI: 4.03 µM
SK-MEL-28
  GI50: 1.91 µM
  TGI: 3.47 µM
RXF 393
  GI50: 1.66 µM
  TGI: 3.04 µM
MOLT-4
  GI50: 1.25 µM
  TGI: 3.57 µM
